# Reference: ChEMBL document CHEMBL3351368, “Biphenyl-4-carboxylic acid [2-(1H-indol-3-yl)-ethyl]-methylamide (CA224), a nonplanar analogue of fascaplysin, inhibits Cdk4 and tubulin polymerization: evaluation of in vitro and in vivo anticancer activity” (J Med Chem, 2014)
# Activity calls are given as the source filed them.
# Tests used:
# [1] = target: Insulin-like growth factor 1 receptor (Homo sapiens) (UniProt P08069); test: Inhibition of human IGF-1R assessed as enzyme activity at 10 uM
# [2] = Growth inhibition of p53His273 mut, pRb+ human MiaPaCa cells after 48 hrs by MTT assay; assay type: functional; details: MIA PaCa-2, 48 h
# Summary of the method: (§1)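 MTT cell proliferation assay. IC50 (µM) was defined as the concentration giving 50% inhibition of cell growth.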
# [3] = Growth inhibition of p53+, pRb+ human NCI-H460 cells after 48 hrs by MTT assay; assay type: functional, cell-based; details: NCI-H460, 48 h; summary of the method: as §1
# NCI-H358 [4] = test: Growth inhibition of p53 null, pRb null human NCI-H358 cells after 48 hrs by MTT assay; assay type: functional, cell-based; details: NCI-H358, 48 h; summary of the method: as §1
# NCI-H1299 [5] = test: Cell cycle arrest in human NCI-H1299 cells assessed as accumulation of cells at S phase at IC50 concentration after 24 hrs by flow cytometry (reference value: 21%); assay type: functional
# NCI-H358 [6] = test: Cell cycle arrest in human NCI-H358 cells assessed as accumulation of cells at G0/G1 phase at IC50 concentration after 12 hrs by flow cytometry in presence of nocodazole for 18 hrs (reference value: 40%); assay type: functional
# NCI-H358 [7] = test: Cell cycle arrest in human NCI-H358 cells assessed as accumulation of cells at S phase at IC50 concentration after 18 hrs by flow cytometry in presence of […] uM hydroxyurea for 18 hrs (reference value: 12%); assay type: functional
# [8] = Cell cycle arrest in mouse BNL-CL2 cells assessed as accumulation of cells at G0/G1 phase at IC50 concentration after 48 hrs by flow cytometry (reference value: 57%); assay type: functional
# Summary of the method: (§2)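 Normal (BNL CL2) and SV40 large T-antigen transformed (BNL SV A.8) mouse embryonic hepatic cells were treated at IC50 or IC70 concentration for 48 h. Analysis was by FACS, with apoptosis taken as % cells in the sub-G1 peak. Untreated cells served as control.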
# [9] = Cell cycle arrest in mouse BNL-SVA.8 cells assessed as accumulation of cells at S phase at IC50 concentration after 48 hrs by flow cytometry (reference value: 23%); assay type: functional; summary of the method: as §2
# MiaPaCa [10] = test: Effect on p27 level in p53His273 mutant, pRb+ human MiaPaCa cells at IC50 concentration after 48 hrs by Western blot analysis; assay type: functional
# MiaPaCa [11] = test: Induction in Cdk1 level in p53His273 mutant, pRb+ human MiaPaCa cells at IC50 concentration after 48 hrs by Western blot analysis; assay type: functional
# Tubulin (Homo sapiens) = Tubulin (Homo sapiens) (UniProt P68371+Q9H4B7+P0DPH7+P68366+Q13509+Q71U36+P04350+Q3ZCM7+P07437+P68363+Q9BQE3+Q6PEY2+Q13885+Q9BVA1+Q9BUF5); test: Inhibition of tubulin polymerization in p53+, pRb+ human A549 cells assessed as paclitaxel-mediated polymerization treated simultaneously measured after 30 mins by Western blot analysis; assay type: cell-based
# A549 [12] = test: Anticancer activity against p53+, pRb+ human A549 cells assessed as reduction in colony formation efficiency at 1.4 uM after 24 hrs by visual count/crystal violet staining method; assay type: functional; details: A549, 24 h
# Summary of the method: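 Long-term survival assay. A549 and Calu-1 cells treated with a range of concentrations, colonies counted, efficiency expressed as percent of colonies versus untreated cultures. Means and standard deviations of three independent experiments.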
# A549 [13] = test: Induction of apoptosis in p53+, pRb+ human A549 cells assessed as fragmented nuclei/distrupted cell membrane after 24 hrs by DAPI staining-based flow cytometry; assay type: functional
# A549 [14] = test: Induction of apoptosis in p53+, pRb+ human A549 cells assessed as fragmented nuclei/distrupted cell membrane at 1 to 10 uM by DAPI staining-based flow cytometry; assay type: functional; details: TDE = time-dependent effect
# [15] = Solubility in water; assay type: physicochemical
# CYP3A4 = CYP3A4 (Homo sapiens, UniProt P08684); test: Inhibition of human recombinant CYP3A4 at 10 uM; assay type: ADME
# [16] = AUC (0 to infinity) in BALB/c mouse at 10 mg/kg, po; assay type: ADME, organism-based; parameters: time infinity, dose 10 mg/kg, route oral; details: plasma
# Summary of the method: (§3)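 BALB/c mice given a single dose of 1.0 mg/kg IV or 10 mg/kg orally; plasma concentration followed over time and pharmacokinetic parameters derived from the time-concentration profile.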
# [17] = Cmax in BALB/c mouse at 10 mg/kg, po; assay type: ADME, organism-based; parameters: dose 10 mg/kg, route oral; details: in vivo; summary of the method: as §3
# [18] = Volume of distribution at steady state in BALB/c mouse at 1 mg/kg, iv; assay type: ADME, organism-based; parameters: dose 1 mg/kg, route intravenous; details: in vivo, read-out: Vdss; summary of the method: as §3
# [19] = Clearance in BALB/c mouse at 1 mg/kg, iv; assay type: ADME, organism-based; parameters: dose 1 mg/kg, route intravenous; details: in vivo; summary of the method: as §3
# [20] = Oral bioavailability in BALB/c mouse at 10 mg/kg; assay type: ADME, organism-based; details: in vivo; summary of the method: as §3
# [21] = Terminal half life in BALB/c mouse at 10 mg/kg, po; assay type: ADME, organism-based; parameters: dose 10 mg/kg, route oral; details: in vivo, read-out: beta t1/2 (converted); summary of the method: as §3
# [22] = Maximum tolerated dose in ip dosed Swiss mouse assessed as body weight change treated for 5 days; assay type: ADME, organism-based; details: in vivo
# Summary of the method: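 Swiss albino mice, 6 per group, are dosed intraperitoneally once daily for five days (Q1D x 5) at several doses. The formulation contains Tween 20. Body weight is tracked over a two-week study, and MTD is set as the dose giving >10% weight loss; a drop of >20% is rated highly significant.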
# NCI-H460 = test: Antitumor activity against human NCI-H460 cells xenografted in SCID mouse assessed as inhibition of tumor growth at 100 mg/kg, ip relative to untreated control; assay type: functional, organism-based; parameters: dose 100 mg/kg
# Summary of the method: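 Female SCID mice (15-24 g, 6-8 weeks) were given 5.3 × 10^6 NCI-H460 cells s.c. on the dorsal side. At 4-6 mm tumours (about 6 days) they were randomised into groups of 6 or 7 and dosed i.p. for 9 consecutive days. Tumour size was recorded every 2-5 days; weight = L × W² × 0.5. %T/C and %GI = 100 − %T/C; Student t-test versus control.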
# BNL-CL2 = test: Cell cycle arrest in mouse BNL-CL2 cells assessed as accumulation of cells at G2/M phase at IC70 concentration after 48 hrs by flow cytometry; assay type: functional, cell-based; summary of the method: as §2
# A549 [23] = test: Reduction Cdk1 level in p53+, pRb+ human A549 cells at IC50 concentration after 24 hrs by Western blot analysis
# A549 [24] = test: Induction of p21 level in p53+, pRb+ human A549 cells at IC50 concentration after 24 hrs by Western blot analysis
# NCI-H1299 [25] = test: Induction of apoptosis in p53 null, pRb+ human NCI-H1299 cells assessed as fragmented nuclei/distrupted cell membrane at 1 to 10 uM by DAPI staining-based flow cytometry; details: TDE = time-dependent effect
# NCI-H358 [26] = test: Induction of apoptosis in p53 null, […] human NCI-H358 cells assessed as fragmented nuclei/distrupted cell membrane at 1 to 10 uM by DAPI staining-based flow cytometry; details: TDE = time-dependent effect
# Insulin-like growth factor 1 receptor (Homo sapiens), sequence (P08069 31-736 limits assumed): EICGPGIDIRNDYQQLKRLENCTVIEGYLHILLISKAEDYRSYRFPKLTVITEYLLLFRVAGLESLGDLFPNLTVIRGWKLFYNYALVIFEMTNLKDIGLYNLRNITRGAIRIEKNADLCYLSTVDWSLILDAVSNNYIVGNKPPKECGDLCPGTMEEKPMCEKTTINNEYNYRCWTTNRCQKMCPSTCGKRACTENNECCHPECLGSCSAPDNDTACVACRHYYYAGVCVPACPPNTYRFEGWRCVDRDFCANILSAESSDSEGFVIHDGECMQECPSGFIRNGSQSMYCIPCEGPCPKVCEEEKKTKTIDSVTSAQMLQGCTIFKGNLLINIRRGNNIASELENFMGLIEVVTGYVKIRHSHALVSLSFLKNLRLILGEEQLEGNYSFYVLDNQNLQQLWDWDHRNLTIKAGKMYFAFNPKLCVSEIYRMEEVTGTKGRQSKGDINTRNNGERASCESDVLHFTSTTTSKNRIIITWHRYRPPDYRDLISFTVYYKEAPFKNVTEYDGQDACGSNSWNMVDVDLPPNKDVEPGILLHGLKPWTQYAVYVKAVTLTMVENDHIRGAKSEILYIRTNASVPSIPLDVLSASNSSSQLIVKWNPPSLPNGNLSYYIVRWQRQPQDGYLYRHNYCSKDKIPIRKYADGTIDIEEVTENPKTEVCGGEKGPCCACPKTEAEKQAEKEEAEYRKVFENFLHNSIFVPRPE
# Insulin-like growth factor 1 receptor (Homo sapiens), sequence (P08069 741-1367 limits assumed): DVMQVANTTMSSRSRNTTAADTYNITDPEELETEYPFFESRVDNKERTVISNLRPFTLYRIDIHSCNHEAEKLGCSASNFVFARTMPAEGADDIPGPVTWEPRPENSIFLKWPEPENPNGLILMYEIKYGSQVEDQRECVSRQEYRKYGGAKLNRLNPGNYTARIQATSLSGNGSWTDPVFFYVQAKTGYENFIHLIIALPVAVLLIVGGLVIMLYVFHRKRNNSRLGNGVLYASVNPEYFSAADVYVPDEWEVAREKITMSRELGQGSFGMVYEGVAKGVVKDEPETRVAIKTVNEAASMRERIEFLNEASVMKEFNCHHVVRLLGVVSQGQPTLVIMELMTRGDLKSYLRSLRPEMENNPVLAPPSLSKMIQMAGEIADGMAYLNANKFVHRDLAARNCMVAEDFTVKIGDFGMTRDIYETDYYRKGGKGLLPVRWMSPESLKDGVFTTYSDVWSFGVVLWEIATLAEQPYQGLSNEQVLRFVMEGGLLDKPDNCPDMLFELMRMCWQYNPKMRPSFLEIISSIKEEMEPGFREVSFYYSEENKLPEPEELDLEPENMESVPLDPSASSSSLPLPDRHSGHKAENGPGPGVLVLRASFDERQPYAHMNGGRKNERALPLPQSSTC
# CYP3A4, sequence (P08684 whole entry): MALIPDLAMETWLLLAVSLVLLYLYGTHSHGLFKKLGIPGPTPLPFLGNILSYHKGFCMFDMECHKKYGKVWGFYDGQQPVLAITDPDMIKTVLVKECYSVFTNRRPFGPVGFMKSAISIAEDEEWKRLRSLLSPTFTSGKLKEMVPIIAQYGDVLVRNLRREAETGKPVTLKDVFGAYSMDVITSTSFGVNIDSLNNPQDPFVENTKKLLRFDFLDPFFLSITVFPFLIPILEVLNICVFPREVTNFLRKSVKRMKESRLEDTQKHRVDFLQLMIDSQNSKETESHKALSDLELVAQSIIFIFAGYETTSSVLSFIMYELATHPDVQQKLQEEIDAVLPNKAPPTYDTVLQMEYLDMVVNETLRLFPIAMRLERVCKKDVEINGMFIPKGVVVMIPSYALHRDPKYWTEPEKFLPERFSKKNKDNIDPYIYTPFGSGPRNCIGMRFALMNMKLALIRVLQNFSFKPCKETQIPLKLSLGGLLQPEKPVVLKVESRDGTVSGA
structure (smiles),measurement,setting,value
CN(CCc1c[nH]c2ccccc12)C(=O)c1ccc(-c2ccccc2)cc1,inhibition,[1],inactive
same,IC50,[2],4 µM
same,IC50,[3],2000 nM
same,IC50,NCI-H358 [4],2200 nM
same,Activity,NCI-H1299 [5],10%
same,Activity,NCI-H358 [6],7%
same,Activity,NCI-H358 [7],10%
same,Activity,[8],34%
same,Activity,[9],21%
same,Activity,MiaPaCa [10],inactive
same,Activity,MiaPaCa [11],Active
same,inhibition,Tubulin (Homo sapiens),Dose-dependent effect
same,inhibition at 1.4 µM,A549 [12],50%
same,Activity,A549 [13],Dose-dependent effect
same,Activity,A549 [14],tde
same,solubility,[15],80 µg/mL
same,inhibition at 10 µM,CYP3A4,50%
same,AUC(0-inf),[16],182 ng·h/mL
same,Cmax,[17],190 ng/mL
same,Vd,[18],1.76 L/kg
same,clearance,[19],88.3 mL/min/kg
same,bioavailability,[20],9.6%
same,half-life,[21],69.6 min
same,MTD at 120 h,[22],1000 mg/kg
same,Activity,NCI-H460,Active
same,Activity,BNL-CL2,Active
same,inhibition,A549 [23],Active
same,Activity,A549 [24],Active
same,Activity,NCI-H1299 [25],tde
same,Activity,NCI-H358 [26],tde
